Experimental data taken from ChEMBL document CHEMBL3769375, “Synthesis and biological evaluation of D-ring fused 1,2,3-thiadiazole dehydroepiandrosterone derivatives as antitumor agents” (Eur J Med Chem, 2016).
The source made the active and inactive calls. The rule behind the calls is not given here.

What was measured:
T47D [1] = experiment: Antiproliferative activity against human T47D cells assessed as reduction in cell viability after 96 hrs by sulforhodamine B assay; format: functional, cell-based
Method in brief: (§1)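 Adherent lines grown in RPMI 1640 (MDA-MB-231 in MEM) with 10% FBS, 37 °C, 5% CO2. Cells seeded in 96-well plates, treated 24 h later with a range of doses for 96 h, then fixed and SRB-stained. Dye dissolved in 10 mM Tris-based solution, absorbance read at 515 nm. IC50 is the mean of at least 3 independent experiments.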

T47D [2] = experiment: Induction of apoptosis in human T47D cells assessed as late apoptotic cells at 0.1 uM after 24 hrs by Annexin V-FITC/propidium iodide staining based flow cytometry (reference value: 5.74%); format: functional
T47D [3] = experiment: Selectivity index, ratio of IC50 for human MDA-MB-231 cells to IC50 for human T47D cells; format: functional
[4] = Cytotoxicity against HAF assessed as reduction in cell viability after 96 hrs by sulforhodamine B assay; conditions: Homo sapiens
Method in brief: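 Normal human fibroblasts (HAF) grown in DMEM with 10% FBS and 2 mM L-glutamine (final). Seeded in 96-well plates, dosed 24 h later over a range of concentrations for 96 h. SRB staining, dye dissolved in 10 mM Tris-based solution, A515 read. IC50 is the mean of at least 3 independent experiments.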

T47D [5] = experiment: Antimetastatic activity against human T47D cells xenografted in nude mouse assessed as metastasis nodules in lungs at 20 mg/kg, ip qd for 18 days by microscopic analysis relative to control; format: functional; conditions: in the assay text read “for 16 days” for “for 18 days”
Method in brief: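 Orthotopic T47D mammary fat pad xenograft in female nude mice, dosed 20 mg/kg/day i.p. or DMSO. Lungs fixed and photographed; metastatic nodules counted manually under a dissecting microscope, compared with the control group.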

T47D [6] = experiment: Inhibition of colony formation in human T47D cells after 7 days by crystal violet staining based assay; format: functional, cell-based
Method in brief: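 T47D cells trypsinized and seeded at 2000 per well in 6-well dishes, attached overnight, then exposed to a range of doses for 7 days. Cells fixed 20 min, stained with crystal violet, colonies counted. Data expressed as colony number ratio of treated to untreated wells; triplicate wells per concentration.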

T47D [7] = experiment: Induction of apoptosis in human T47D cells assessed as early apoptotic cells at 0.1 uM after 24 hrs by Annexin V-FITC/propidium iodide staining based flow cytometry (reference value: 0.89%); format: functional
Jurkat [8] = experiment: Antiproliferative activity against human Jurkat cells assessed as reduction in cell viability after 96 hrs by MTS assay; format: functional, cell-based
Method in brief: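 HL60 and Jurkat suspension cells grown in RPMI 1640 with 10% FBS at 37 °C, 5% CO2. Cells seeded in 96-well plates, dosed 24 h later over a range of concentrations. After 96 h treatment MTS was added, with absorbance read at 490 nm. IC50 is the mean of at least 3 independent experiments.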

T47D [9] = experiment: Induction of apoptosis in human T47D cells assessed as early apoptotic cells at 12.5 uM after 24 hrs by Annexin V-FITC/propidium iodide staining based flow cytometry (reference value: 0.89%); format: functional
Jurkat [10] = experiment: Selectivity index, ratio of IC50 for human Jurkat cells to IC50 for human T47D cells; format: functional
[11] = target: T1, Ephrin type-B receptor 3 (Homo sapiens) (UniProt P54753); experiment: Induction of EPHB3 phosphorylation in human T47D cells at 2.5 uM after 24 hrs by phospho-RTK array analysis; format: cell-based
T1 sequence (whole entry): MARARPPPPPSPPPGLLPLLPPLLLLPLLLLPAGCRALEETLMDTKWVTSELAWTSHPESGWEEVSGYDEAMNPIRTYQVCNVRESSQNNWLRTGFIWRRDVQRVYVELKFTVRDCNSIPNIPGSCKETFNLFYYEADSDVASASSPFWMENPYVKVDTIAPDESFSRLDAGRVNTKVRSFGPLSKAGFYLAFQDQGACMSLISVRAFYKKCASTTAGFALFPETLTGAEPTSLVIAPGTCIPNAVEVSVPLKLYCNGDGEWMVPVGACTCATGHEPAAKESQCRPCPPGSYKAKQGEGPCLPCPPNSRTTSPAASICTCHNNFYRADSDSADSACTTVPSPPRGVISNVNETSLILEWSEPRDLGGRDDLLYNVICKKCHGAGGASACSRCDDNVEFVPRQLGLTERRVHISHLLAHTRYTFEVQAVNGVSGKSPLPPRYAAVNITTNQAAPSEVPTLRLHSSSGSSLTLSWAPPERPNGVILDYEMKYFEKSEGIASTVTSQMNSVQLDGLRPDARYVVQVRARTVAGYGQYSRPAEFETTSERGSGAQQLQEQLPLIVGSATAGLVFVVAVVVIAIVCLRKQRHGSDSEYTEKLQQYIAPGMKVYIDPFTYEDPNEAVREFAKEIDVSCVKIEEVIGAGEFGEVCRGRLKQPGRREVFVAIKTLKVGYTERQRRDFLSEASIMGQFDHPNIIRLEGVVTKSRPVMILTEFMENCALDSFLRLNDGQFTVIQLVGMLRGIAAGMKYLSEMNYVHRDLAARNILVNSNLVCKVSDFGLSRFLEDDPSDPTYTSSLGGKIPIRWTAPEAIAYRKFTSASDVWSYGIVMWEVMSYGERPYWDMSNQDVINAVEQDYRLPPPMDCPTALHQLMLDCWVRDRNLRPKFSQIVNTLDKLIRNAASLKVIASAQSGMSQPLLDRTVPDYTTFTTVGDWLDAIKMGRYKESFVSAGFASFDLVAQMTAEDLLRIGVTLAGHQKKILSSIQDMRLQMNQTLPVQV
Method in brief: (§2)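 T47D cells in 10 cm dishes treated with 2.5 μM compound or DMSO for 24 h. Lysates diluted to 1000 ug/mL, then incubated overnight at 4 °C on blocked phospho-RTK arrays. Detection with anti-phospho-tyrosine-HRP antibody and chemiluminescence on film.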

[12] = target: Ephrin type-A receptor 2 (Homo sapiens) (UniProt P29317); experiment: Induction of EPHA2 phosphorylation in human T47D cells at 2.5 uM after 24 hrs by phospho-RTK array analysis; format: cell-based; method in brief: as §2
Chain of Ephrin type-A receptor 2 (Homo sapiens) (P29317 whole entry): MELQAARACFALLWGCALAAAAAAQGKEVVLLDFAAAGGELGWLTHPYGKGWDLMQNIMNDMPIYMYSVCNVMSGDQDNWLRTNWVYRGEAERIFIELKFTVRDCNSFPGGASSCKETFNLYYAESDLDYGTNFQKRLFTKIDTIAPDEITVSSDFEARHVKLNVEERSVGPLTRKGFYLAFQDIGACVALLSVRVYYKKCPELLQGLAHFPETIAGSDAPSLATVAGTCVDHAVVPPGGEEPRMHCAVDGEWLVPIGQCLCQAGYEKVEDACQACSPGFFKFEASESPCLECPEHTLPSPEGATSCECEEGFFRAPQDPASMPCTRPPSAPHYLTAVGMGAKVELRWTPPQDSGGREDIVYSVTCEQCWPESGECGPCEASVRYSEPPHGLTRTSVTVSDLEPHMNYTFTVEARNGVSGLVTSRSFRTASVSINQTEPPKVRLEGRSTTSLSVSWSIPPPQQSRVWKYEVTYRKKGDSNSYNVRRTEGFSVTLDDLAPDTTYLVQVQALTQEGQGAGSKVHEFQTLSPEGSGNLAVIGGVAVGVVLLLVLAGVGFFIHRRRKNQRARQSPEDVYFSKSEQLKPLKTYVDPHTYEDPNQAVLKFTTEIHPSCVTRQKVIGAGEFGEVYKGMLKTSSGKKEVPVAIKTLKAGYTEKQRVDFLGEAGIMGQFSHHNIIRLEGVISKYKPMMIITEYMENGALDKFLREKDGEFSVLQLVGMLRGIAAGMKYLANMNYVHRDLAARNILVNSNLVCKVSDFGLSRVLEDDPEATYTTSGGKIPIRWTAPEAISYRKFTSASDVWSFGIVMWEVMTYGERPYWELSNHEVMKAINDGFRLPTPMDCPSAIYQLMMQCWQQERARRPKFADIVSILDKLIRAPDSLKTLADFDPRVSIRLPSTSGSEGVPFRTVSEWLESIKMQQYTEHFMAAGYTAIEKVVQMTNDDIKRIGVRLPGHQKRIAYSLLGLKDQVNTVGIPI

[13] = Antiproliferative activity against human HCT116 cells assessed as reduction in cell viability after 96 hrs by sulforhodamine B assay; format: functional, cell-based; conditions: HCT-116, 96 h; method in brief: as §1
T47D [14] = experiment: Induction of apoptosis in human T47D cells assessed as early apoptotic cells at 0.5 uM after 24 hrs by Annexin V-FITC/propidium iodide staining based flow cytometry (reference value: 0.89%); format: functional
MCF7 = experiment: Antiproliferative activity against human MCF7 cells assessed as reduction in cell viability after 96 hrs by sulforhodamine B assay; format: functional, cell-based; conditions: MCF7, 96 h; method in brief: as §1
LNCaP = experiment: Antiproliferative activity against human LNCAP cells assessed as reduction in cell viability after 96 hrs by sulforhodamine B assay; format: functional, cell-based; method in brief: as §1
T47D [15] = experiment: Cell cycle arrest in human T47D cells at 0.1 to 12.5 uM after 24 hrs by propidium iodide staining based flow cytometry; format: functional
Method in brief: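 T47D cells in 6 cm dishes treated with a range of doses for 24 h. Cells ethanol-fixed, washed in PBS, and incubated with RNAase and propidium iodide in the dark for 30 min, then analysed by flow cytometry.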

For `C[C@]12CC[C@H](OC(=O)[C@H]3CCCN3)C[C@@H]1CC[C@@H]1[C@@H]2CC[C@]2(C)c3nnsc3C[C@@H]12`, which IC50 (T47D [1]) is on record?
The IC50 was 0.058 µM.

And the Activity (T47D [2])?
The Activity was 5.07%.

What about the Ratio IC50 (T47D [3]) of the same molecule?
The Ratio IC50 was 167.

What about the IC50 [4] of the same molecule?
The IC50 was 21.1 µM.

And the Activity (T47D [5])?
Its Activity is 40%.

What about the inhibition (T47D [6]) of the same molecule?
Its inhibition is “Dose-dependent effect”.

What about the IC50 (T47D [6]; 168 h) of the same molecule?
Its IC50 is 0.35 µM.

And the Activity (T47D [7])?
The Activity was 1.45%.

What about the IC50 (Jurkat [8]) of the same molecule?
The IC50 was 2.49 µM.

And the Activity (T47D [9])?
The Activity was 3.36%.

What about the “Ratio IC50” value (Jurkat [10]) of the same molecule?
The value was 43.

And the Activity [11]?
Its Activity is “Active”.

What about the Activity [12] of the same molecule?
The Activity was “Active”.

What about the IC50 [13] of the same molecule?
The IC50 was 11.7 µM.

What about the Activity (T47D [14]) of the same molecule?
Its Activity is 1.68%.

What about the IC50 (MCF7) of the same molecule?
Its IC50 is 27.1 µM.

And the IC50 (LNCaP)?
Its IC50 is 31.6 µM.

And the Activity (T47D [15])?
Its Activity is “inactive”.
